Test results taken from ChEMBL document CHEMBL1147053, “HIV protease inhibitors block the zinc metalloproteinase ZMPSTE24 and lead to an accumulation of prelamin A in cells” (Proc Natl Acad Sci U S A, 2007).
The source made the active and inactive calls. The rule behind the calls is not given here.

Key:
[1] = Inhibition of farnesyl transferase
How it was run: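 FTase (50 ng) was incubated with 500 nM [³H]FPP and 1 μM recombinant H-Ras substrate for 10 min at 30°C, with or without drug. Protein was precipitated and glass-fibre filtered, and incorporated radiolabelled isoprenoid was counted by scintillation. Values are the mean of triplicate determinations.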

HeLa = assay: Toxicity in human HeLa cells transfected with GFP-prelamin A construct assessed as accumulation of uncleaved protein at 20 uM by Western blot; format: cell-based
How it was run: (§1)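 Cells were transiently transfected at 80% confluency with a GFP fused to the C-terminal 118 aa of prelamin A. Four hours later, the medium was changed to MEM/10% FBS and drug was added for 18 h (overnight). Uncleaved and cleaved fusion protein were resolved on Western blots probed with anti-GFP and anti-prelamin A antibodies.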

[2] = Toxicity in mouse fibroblast cells assessed as accumulation of prelamin A at 20 uM after 48 hrs by Western blot; format: cell-based
How it was run: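 Mouse fibroblasts were exposed 48 h to drug (20 μM), FTI (5 μM) or DMSO. Prelamin A was detected on Western blots of cell extracts.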

[3] = Toxicity in human AG08470 cells assessed as accumulation of prelamin A at 20 uM after 10 days by Western blot; format: cell-based; conditions: 240 h
How it was run: (§2)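 WT human fibroblasts were cultured in MEM or DMEM with 10% FBS at 37°C, 5% CO₂, then treated 10 days with drug (20 μM), FTI (5 μM) or DMSO. Western blots were probed for lamin A/C, prelamin A antisera "a" (nonfarnesylated only) and "b", and actin. Prelamin A was quantified by image analysis relative to lamin C and to mature lamin A.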

[4] = target: Protein-S-isoprenylcysteine O-methyltransferase (Homo sapiens) (UniProt O60725); assay: Inhibition of human ICMT expressed in yeast assessed as methylation of N-acetyl-farnesylcysteine
Sequence of Protein-S-isoprenylcysteine O-methyltransferase (Homo sapiens) (O60725 whole entry): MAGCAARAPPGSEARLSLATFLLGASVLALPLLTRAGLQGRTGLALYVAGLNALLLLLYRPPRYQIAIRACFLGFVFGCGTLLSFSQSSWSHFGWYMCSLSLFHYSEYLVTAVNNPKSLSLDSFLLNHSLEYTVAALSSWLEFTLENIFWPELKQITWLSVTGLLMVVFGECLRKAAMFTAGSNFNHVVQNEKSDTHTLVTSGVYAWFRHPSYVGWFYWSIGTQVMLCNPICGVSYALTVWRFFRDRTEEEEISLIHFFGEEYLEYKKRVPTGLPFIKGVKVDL

[5] = Toxicity in RCE1 deficient mouse fibroblast cells assessed as accumulation of prelamin A at 20 uM after 24 hrs by Western blot; format: cell-based
How it was run: (§3)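 Rce1−/− or Icmt−/− mouse embryonic fibroblasts were treated 24 h with drug (20 μM) or DMSO, with FTI (5 μM) as a comparator. Extracts were run on 4–12% Bis-Tris gels and Western blotted for lamin A/C and prelamin A, using antiserum "b", which recognises both farnesylated and nonfarnesylated forms.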

[6] = Toxicity in ICMT deficient mouse fibroblast cells assessed as accumulation of prelamin A at 20 uM after 24 hrs by Western blot; format: cell-based; how it was run: as §3
[7] = target: T1, CAAX prenyl protease 2 (Mus musculus) (UniProt P57791); assay: Inhibition of mouse RCE1 expressed in delta ste24 delta rce1 yeast
T1 sequence (whole entry): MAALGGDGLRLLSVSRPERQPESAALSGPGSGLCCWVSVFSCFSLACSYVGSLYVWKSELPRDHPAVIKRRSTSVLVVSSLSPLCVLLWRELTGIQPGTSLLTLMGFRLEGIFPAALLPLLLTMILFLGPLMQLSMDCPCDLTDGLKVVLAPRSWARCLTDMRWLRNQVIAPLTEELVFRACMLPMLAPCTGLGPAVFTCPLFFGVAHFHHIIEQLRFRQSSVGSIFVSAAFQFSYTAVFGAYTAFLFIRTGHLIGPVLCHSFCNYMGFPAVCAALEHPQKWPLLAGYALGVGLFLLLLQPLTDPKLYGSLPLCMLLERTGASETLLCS
How it was run: (§4)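 Coupled endoproteolysis/methylation assay. Δste24Δrce1 yeast membranes overexpressing mouse ZMPSTE24 or RCE1 (5 μg) plus CH2733 Ste14p membranes (8 μg) were incubated with farnesylated 15-mer a-factor peptide (5 μM for ZMPSTE24, 25 μM for RCE1) and 20 μM [¹⁴C]SAM in 100 mM Tris·HCl pH 7.5 for 30 min at 30°C. Reactions were stopped with NaOH/SDS, and base-releasable [¹⁴C]methanol was measured by vapor diffusion. IC50 values were fitted.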

Fibroblast [8] = assay: Effect on change in ZMPSTE24 mRNA expression level in mouse fibroblasts at 20 uM after 10 days by PCR; format: functional, cell-based
[9] = Toxicity in mouse fibroblast cells assessed as accumulation of prelamin A at 20 uM after 10 days by Western blot; format: cell-based; conditions: 240 h
How it was run: (§5)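 WT mouse fibroblasts were treated 10 days with drug (NVP at 200 and 400 μM; STV at 20 and 40 μM; LPV at 20 μM) or DMSO vehicle. Prelamin A accumulation was assessed on Western blots of cell extracts.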

[10] = Toxicity in human AG07095 cells assessed as accumulation of prelamin A at 20 uM after 10 days by Western blot; format: cell-based; conditions: 240 h; how it was run: as §2
[11] = target: T2, CAAX prenyl protease 1 homolog (Mus musculus, UniProt Q80W54); assay: Inhibition of mouse ZMPSTE24 expressed n delta ste24 delta rce1 yeast; how it was run: as §4
T2 sequence (Q80W54 whole entry): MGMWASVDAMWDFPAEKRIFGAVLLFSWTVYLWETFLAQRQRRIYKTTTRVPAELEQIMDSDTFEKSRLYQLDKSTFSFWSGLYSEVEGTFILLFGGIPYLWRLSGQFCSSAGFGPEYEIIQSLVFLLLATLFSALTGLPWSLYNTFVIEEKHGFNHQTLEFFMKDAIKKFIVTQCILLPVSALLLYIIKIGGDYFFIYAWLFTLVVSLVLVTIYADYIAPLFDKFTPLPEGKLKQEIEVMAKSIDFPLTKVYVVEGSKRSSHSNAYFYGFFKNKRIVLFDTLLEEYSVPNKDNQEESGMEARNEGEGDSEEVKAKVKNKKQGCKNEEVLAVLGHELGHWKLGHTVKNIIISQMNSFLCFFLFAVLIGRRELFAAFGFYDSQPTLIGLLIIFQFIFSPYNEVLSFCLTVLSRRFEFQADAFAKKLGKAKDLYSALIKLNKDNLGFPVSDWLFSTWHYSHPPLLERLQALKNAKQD

Fibroblast [12] = assay: Effect on change in ZMPSTE24 protein level in mouse fibroblasts at 20 uM after 10 days by Western blot; format: functional, cell-based
Fibroblast [13] = assay: Effect on HDJ2 farnesylation in mouse fibroblast cells at 20 uM after 24 hrs by Western blot; format: functional, cell-based
How it was run: (§6)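 Wild-type fibroblasts exposed 24 h to drug (20 μM) or DMSO vehicle, with GGTI-298 (15 μM) and FTI (5 μM) run alongside. Isoprenylation was judged by band mobility on Western blots. HDJ-2 extracts were resolved on 15% acrylamide/0.08% bisacrylamide SDS/PAGE; Rap1A was probed with anti-Rap1A and anti-Rap1 antibodies.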

HEK293 [14] = assay: Toxicity in HEK293 cells transfected with GFP-prelamin A construct assessed as accumulation of uncleaved protein at 20 uM by Western blot; format: cell-based; conditions: human, hek293, 20 µM; how it was run: as §1
Fibroblast [15] = assay: Effect on Rap1A isoprenylation in mouse fibroblast cells at 20 uM after 24 hrs by Western blot; format: functional, cell-based; how it was run: as §6
[16] = Toxicity in mouse fibroblast cells assessed as accumulation of prelamin A at 200 uM after 10 days by Western blot; format: cell-based; conditions: 240 h
How it was run: (§7)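 Wild-type mouse fibroblasts were grown at 37 °C in 5% CO₂ in MEM or DMEM with 10% FBS, 2 mM L-glutamine and vitamin/amino acid supplements. Cells were exposed for 10 days to drug (200 mM DMSO stock) or DMSO vehicle. Extracts were run on 4–12% Bis-Tris gels and immunoblotted for lamin A/C, prelamin A (antiserum "b", 1:4,000) and actin.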

[17] = Toxicity in mouse fibroblast cells assessed as accumulation of prelamin A at 400 uM after 10 days by Western blot; format: cell-based; conditions: 240 h; how it was run: as §7
[18] = Toxicity in mouse fibroblast cells assessed as accumulation of prelamin A at 40 uM after 10 days by Western blot; format: cell-based; conditions: 240 h; how it was run: as §5
HEK293 [19] = assay: Toxicity in HEK293 cells transfected with GFP-prelamin A construct assessed as accumulation of uncleaved protein by Western blot; conditions: human

Row | Compound | Activity [1] | Activity [7] | IC50 [11] [µM] | Activity (HeLa) | Activity [2] | Activity [9] | also measured
1 | COC(=O)N[C@H](C(=O)N[C@@H](Cc1ccccc1)[C@@H](O)CN(Cc1ccc(-c2ccccn2)cc1)NC(=O)[C@@H](NC(=O)OC)C(C)(C)C)C(C)(C)C [ATAZANAVIR] | inactive | – | – | Toxic | Toxic | – | –
2 | Cc1ccnc2c1NC(=O)c1cccnc1N2C1CC1 [NEVIRAPINE] | – | – | – | Non-toxic | – | – | Activity [16]: Non-toxic; Activity [17]: Non-toxic
3 | Cc1cn([C@H]2C=C[C@@H](CO)O2)c(=O)[nH]c1=O [STAVUDINE] | – | – | – | Non-toxic | – | Non-toxic | Activity [18]: Non-toxic

The next lines start with results.

Row | Activity [1] | Activity [7] | IC50 [11] [µM] | Compound | Activity (HeLa) | Activity [2] | Activity [9] | also measured
4 | inactive | inactive | 18.4 | Cc1cccc(C)c1OCC(=O)N[C@@H](Cc1ccccc1)[C@@H](O)C[C@H](Cc1ccccc1)NC(=O)[C@H](C(C)C)N1CCCNC1=O [LOPINAVIR] | Toxic | Toxic | Toxic | Activity [3]: Toxic; Activity [4]: inactive; Activity [5]: Toxic; Activity [6]: Toxic; Activity (Fibroblast [8]): inactive; Activity [10]: Toxic; Activity (Fibroblast [12]): inactive; Activity (Fibroblast [13]): inactive; Activity (HEK293 [14]): Toxic; Activity (Fibroblast [15]): inactive
5 | – | inactive | 1.2 | CCC[C@@]1(CCc2ccccc2)CC(O)=C([C@H](CC)c2cccc(NS(=O)(=O)c3ccc(C(F)(F)F)cn3)c2)C(=O)O1 [TIPRANAVIR] | – | – | – | Activity (HEK293 [19]): Toxic
